Experimental data taken from ChEMBL document CHEMBL3102838, “Synthesis of RCAI-172 (C6 epimer of RCAI-147) and its biological activity” (2014).
Calls of active or inactive are those of the source. No cut-off for these calls is given here.

What was measured:
Mus musculus [1] = experiment: Immunomodulatory activity in mouse assessed as IL-4 secretion at 10 ug/mL, iv relative to KRN7000; assay type: functional
How it was run: (§1)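 Female-unspecified mice given glycolipid via tail vein: DMSO stock (1.0 mg/mL) diluted to 10 μg/mL in Dulbecco's PBS just before use; 200 μL injected (2 μg/mouse). Retro-orbital blood drawn into heparinized capillaries at set time points and plasma prepared. Plasma IFN-γ and IL-4 quantified by cytometric bead array. Means ±SD, three mice.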

Mus musculus [2] = experiment: Immunomodulatory activity in mouse assessed as IFNgamma secretion at 10 ug/mL, iv relative to KRN7000; assay type: functional; how it was run: as §1
Mus musculus [3] = experiment: Immunostimulatory activity in C57BL/6 mouse autoimmune encephalomyelitis model assessed as decrease in IFNgamma secretion inoculated with compound-treated GM-CSF-induced dendritic cells administered on day 3 and 5 relative to KRN7000; assay type: functional; design: scale not given: the % may be the effect or the level left
Mus musculus [4] = experiment: Immunostimulatory activity in C57BL/6 mouse autoimmune encephalomyelitis model assessed as IL-4 secretion inoculated with compound-treated GM-CSF-induced dendritic cells administered on day 3 and 5 relative to KRN7000; assay type: functional
Mus musculus [5] = experiment: Immunomodulatory activity in mouse assessed as reduction of IFNgamma secretion at 10 ug/mL, iv relative to KRN7000; assay type: functional; design: scale not given: the % may be the effect or the level left; how it was run: as §1
Mus musculus [6] = species on record: Mus musculus; experiment: Ratio for reduction of IL-4 secretion in mouse to reduction of IFNgamma secretion in mouse; assay type: functional
Mus musculus [7] = experiment: Immunomodulatory activity in mouse assessed as reduction of IL-4 secretion at 10 ug/mL, iv relative to KRN7000; assay type: functional; design: scale not given: the % may be the effect or the level left; how it was run: as §1
Mus musculus [8] = experiment: Immunomodulatory activity in mouse assessed as reduction of IL-4 secretion at 10 ug/mL, iv relative to RCAI-147; assay type: functional; design: scale not given: the % may be the effect or the level left
Mus musculus [9] = experiment: Immunostimulatory activity in C57BL/6 mouse autoimmune encephalomyelitis model inoculated with compound-treated GM-CSF-induced dendritic cells administered on day 3 and 5; assay type: functional, organism-based
How it was run: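 EAE in female C57BL/6 mice was induced on day 1 by subcutaneous MOG35-55/CFA emulsion at two lower-back sites, with an additional adjuvant given intraperitoneally on days 1 and 3. Bone-marrow GM-DC were raised with GM-CSF (10 ng/mL, 5 days), CD11c-enriched, then pulsed with glycolipid (100 ng/mL; 5×10^6 cells/mL, 24 h). Mice were scored daily to day 30 on a 0–5 scale in 0.5 steps.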

Mus musculus [10] = experiment: Immunomodulatory activity in mouse assessed as increase in IL-4 secretion at 10 ug/mL, iv relative to KRN7000; assay type: functional; how it was run: as §1

SMILES | Activity (Mus musculus [1]) | Activity (Mus musculus [2]) | Activity (Mus musculus [3]) | Activity (Mus musculus [4]) | Activity (Mus musculus [5]) | Ratio (Mus musculus [6]) | Activity (Mus musculus [7]) | other results
CCCCCCCCCCCCCCCCCCCCCCCCCC(=O)N[C@@H](CO[C@H]1O[C@H](CO)[C@H](O)[C@H](O)[C@H]1O)[C@H](O)CC[C@H](O)CCCCCCCCCCCC | 19% | 64% | – | – | – | – | – | –
CCCCCCCCCCCCCCCCCCCCCC[C@@H](O)[C@@H](O)[C@@H](O)C(=O)N[C@@H](CO[C@H]1O[C@H](CO)[C@H](O)[C@H](O)[C@H]1O)[C@H](O)[C@H](O)CCCCCCCCCCCCCC | – | – | <5% | >60% | – | – | – | –
CCCCCCCCCCCCCCCCCCCCCCCCCC(=O)N[C@@H](CO[C@H]1O[C@H](CO)[C@H](O)[C@H](O)[C@H]1O)[C@H](O)CC[C@@H](O)CCCCCCCCCCCC | 75% | 160% | – | – | – | – | – | –
CCCCCCCCCCCCCCCCCCCCCCC[C@@H](O)[C@@H](O)C(=O)N[C@@H](CO[C@H]1O[C@H](CO)[C@H](O)[C@H](O)[C@H]1O)[C@H](O)[C@H](O)[C@@H](O)[C@@H](O)CCCCCCCCCCCC | – | – | <5% | >60% | 5% | 14 | 70% | –
CCCCCCCCCCCCCCCCCCCCCCC[C@@H](O)[C@@H](O)C(=O)N[C@@H](CO[C@H]1O[C@H](CO)[C@H](O)[C@H](O)[C@H]1O)[C@H](O)[C@H](O)[C@@H](O)[C@H](O)CCCCCCCCCCCC | – | – | – | – | 4.1% | 8.6 | 35.3% | Activity (Mus musculus [8]): 61%; Activity (Mus musculus [9]): inactive
CCCCCCCCCCCCCCCCCCCCCCC[C@@H](O)[C@@H](O)C(=O)N[C@@H](CO[C@H]1O[C@H](CO)[C@H](O)[C@H](O)[C@H]1O)[C@H](O)[C@H](O)CCCCCCCCCCCCCC | – | 41% | – | – | – | 3.4 | – | Activity (Mus musculus [10]): 138%
